Drawing on ChEMBL document CHEMBL1143391, “Design, synthesis, and evaluation of oxygen-containing macrocyclic peptidomimetics as inhibitors of HCV NS3 protease” (J Med Chem, 2009), this text covers Ratio, Ki and EC90 for 20 compounds.

Experiment [1] can be described thus: Selectivity for HCV NS3 protease over human neutrophil elastase.
Experiment [2] can be described thus: Binding affinity to HCV NS3 protease by spectrophotometry. Set-up: species or system Hepacivirus hominis. An outline of the steps:
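Continuous assay with NS4A-tethered single-chain NS3 serine protease, read out chromogenically. Affinity reported as Ki*.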

The next experiment concerns Hepatitis C virus. Description: Antiviral activity against HCV RNA replication in human hepatoma cells by replicon assay. The experiment is classed as functional, organism-based, Hepacivirus hominis. Background: Replicon systems follow genome replication, usually without infectious particles.

Turning to `C=CCNC(=O)C(=O)[C@@H]1CCCCCCCOC[C@H](NC(=O)N[C@H](C(=O)C2CC2)C2CCCCC2)C(=O)N2C[C@H]3[C@@H]([C@H]2C(=O)N1)C3(C)C`, the Ratio in experiment [1] was determined as 9. For the same compound, the inhibitory constant (Ki) in experiment [2] stood at 160 nM.
For the compound `C=CCNC(=O)C(=O)[C@@H]1CCCCCCCOC[C@H](NC(=O)N[C@H](CN2CCC(C)(C)CC2=O)C(C)(C)C)C(=O)N2C[C@H]3[C@@H]([C@H]2C(=O)N1)C3(C)C`, the Ratio in experiment [1] came to 140. Besides, the EC90 in the experiment on Hepatitis C virus (read-out: EC90) is 100 nM. Moreover, the affinity in experiment [2], expressed as Ki, was 21 nM.
On the same counts, the results for `C=CCNC(=O)C(=O)[C@@H]1CCCCCCCO[C@@H](C)[C@H](NC(=O)N[C@H](CN2C(=O)C3CCC(C3)C2=O)C(C)(C)C)C(=O)N2C[C@H]3[C@@H]([C@H]2C(=O)N1)C3(C)C` are 2800, 30 nM and 3 nM.
In turn, `CC(C)(C)OC(=O)N[C@@H]1C(=O)N2C[C@H]3[C@@H]([C@H]2C(=O)N[C@H](C(=O)C(N)=O)CCCCCCCCCC1(C)C)C3(C)C` yielded an inhibition constant (Ki) in experiment [2] of 250 nM.
On the same count and under the same terms, with `C=CCNC(=O)C(=O)[C@@H]1CCCCCCCOC[C@H](NC(=O)OC(C)(C)C)C(=O)N2C[C@H]3[C@@H]([C@H]2C(=O)N1)C3(C)C` the figure was 150 nM.
With `C=CCNC(=O)C(=O)[C@@H]1CCCCCCCOC[C@H](NC(=O)N[C@H](CN2C(=O)C3CCC(C3)C2=O)C(C)(C)C)C(=O)N2C[C@H]3[C@@H]([C@H]2C(=O)N1)C3(C)C`, the Ratio in experiment [1] is 1500. The EC90 with Hepatitis C virus (read-out: EC90) stood at 30 nM. Further, the Ki in experiment [2] stood at 3 nM.
On to `C=CCNC(=O)C(=O)[C@@H]1CCCCCCCOC[C@H](NC(=O)N[C@H](CN(C)S(=O)(=O)CC)C(C)(C)C)C(=O)N2C[C@H]3[C@@H]([C@H]2C(=O)N1)C3(C)C`, for which the Ratio in experiment [1] is 350. In experiment [2], this compound gave a Ki of 18 nM.
Regarding `CC(C)(C)NC(=O)N[C@H](C(=O)N1C[C@H]2[C@@H]([C@H]1C(=O)NC(CC1CCC1)C(=O)C(N)=O)C2(C)C)C(C)(C)C` (some centres undefined) [BOCEPREVIR], in experiment [1], the Ratio stood at 2200. Further, the EC90 in the experiment with Hepatitis C virus (read-out: EC90) amounted to 350 nM. In experiment [2], this compound displayed a Ki of 14 nM.
As for `C=CCNC(=O)C(=O)[C@@H]1CCCCCCCO[C@@H](C)[C@H](NC(=O)N[C@H](CN2C(=O)CC(C)(C)CC2=O)C(C)(C)C)C(=O)N2C[C@H]3[C@@H]([C@H]2C(=O)N1)C3(C)C`, the Ratio in experiment [1] was 1400. The concentration for an effect of 90% (EC90) with Hepatitis C virus was 40 nM. For the same compound, in experiment [2], the inhibition constant Ki stood at 7 nM.
As for `C=CCNC(=O)C(=O)[C@@H]1CCCCNC(=O)OCCC[C@H](NC(=O)OC(C)(C)C)C(=O)N2C[C@H]3[C@@H]([C@H]2C(=O)N1)C3(C)C`, the affinity in experiment [2], expressed as Ki, was 660 nM. This counts as sub-micromolar.
The same measure, in the same setting: the same measure for `C=CCNC(=O)C(=O)[C@@H]1CCCCCCCOC[C@H](NC=O)C(=O)N2C[C@H]3[C@@H]([C@H]2C(=O)N1)C3(C)C`: 400 nM.
In experiment [2], `C=CCNC(=O)C(=O)[C@@H]1CCCCCCCCC[C@H](NC(=O)OC(C)(C)C)C(=O)N2C[C@H]3[C@@H]([C@H]2C(=O)N1)C3(C)C` displayed an inhibitory constant (Ki) of 36 nM.
`C=CCNC(=O)C(=O)[C@@H]1CCCCCCC(=O)CC[C@H](NC(=O)OC(C)(C)C)C(=O)N2C[C@H]3[C@@H]([C@H]2C(=O)N1)C3(C)C` came in with a Ki in experiment [2] of 320 nM.
On the same count and under the same terms, with `CC(C)(C)OC(=O)N[C@H]1CS(=O)(=O)CCCCCCC[C@@H](C(=O)C(=O)NC2CC2)NC(=O)[C@@H]2[C@@H]3[C@H](CN2C1=O)C3(C)C` the figure was 670 nM.
Regarding `C=CCNC(=O)C(=O)[C@@H]1CCCCCCCOC[C@H](NC(=O)N[C@H](CN(C)S(=O)(=O)c2cccs2)C(C)(C)C)C(=O)N2C[C@H]3[C@@H]([C@H]2C(=O)N1)C3(C)C`, in experiment [1], the Ratio was found to be 100. The concentration for an effect of 90% (EC90) in the experiment on Hepatitis C virus (read-out: EC90) amounted to 150 nM. In addition, in experiment [2], the Ki was 14 nM.
For `C=CCNC(=O)C(=O)[C@@H]1CCCCCCCOC[C@H](NC(=O)N[C@H](CN2C(=O)CN(C)CC2=O)C(C)(C)C)C(=O)N2C[C@H]3[C@@H]([C@H]2C(=O)N1)C3(C)C` the same measures were 300, 80 nM and 15 nM.
For `C=CCNC(=O)C(=O)[C@@H]1CCCCCCCOC[C@H](NC(=O)N[C@H](CN2CCCCC2=O)C(C)(C)C)C(=O)N2C[C@H]3[C@@H]([C@H]2C(=O)N1)C3(C)C` the same measures were 160, 160 nM and 21 nM.
For `C=CCNC(=O)C(=O)[C@@H]1CCCCCCCOC[C@H](NC(=O)N[C@H](CN2C(=O)CC(C)(C)CC2=O)C(C)(C)C)C(=O)N2C[C@H]3[C@@H]([C@H]2C(=O)N1)C3(C)C` the same measures were 300, 50 nM and 7 nM.
Consider `C=CCNC(=O)C(=O)[C@@H]1CCCCCCCO[C@@H](C)[C@H](NC(=O)N[C@H](CN2CCC(C)(C)CC2=O)C(C)(C)C)C(=O)N2C[C@H]3[C@@H]([C@H]2C(=O)N1)C3(C)C`, for which the Ratio in experiment [1] amounted to 1300. Besides, the EC90 in the experiment with Hepatitis C virus (read-out: EC90) amounted to 60 nM. Further, in experiment [2], the Ki came out at 8 nM.
For `C=CCNC(=O)C(=O)[C@@H]1CCCCCCCO[C@@H](C)[C@H](NC(=O)N[C@H](CN2C(=O)CN(C)CC2=O)C(C)(C)C)C(=O)N2C[C@H]3[C@@H]([C@H]2C(=O)N1)C3(C)C`, the Ratio in experiment [1] came out at 1100. In the experiment with Hepatitis C virus (read-out: EC90), the EC90 turned out to be 60 nM. Affinity in experiment [2] was put at a Ki of 6 nM.

The Ki is a dissociation constant, usually derived from enzyme kinetics or from competition with a known ligand. Low values mean higher affinity, high ones lower affinity. What is called EC90 is the concentration needed for an effect of 90%.
